Activity calls are given as the source filed them. No cut-off for these calls is given here.
Experiments:
Assay type in all cases: functional, cell-based
HeLa = assay: Antiproliferative activity against human HeLa cells after 72 hrs by MTS assay
Method in brief: (§1)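 Cells grown in medium with L-glutamine, 10% fetal bovine serum and 1% penicillin/streptomycin, seeded at 5 × 10³ cells per well, then exposed for 72 h to a rising concentration series. Proliferation read by MTS reagent: 3 h incubation, absorbance at 490 nm. IC50 given as mean ± S.D. of three separate experiments.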

A549 = assay: Antiproliferative activity against human A549 cells after 72 hrs by MTS assay; settings: A549, 72 h; method in brief: as §1
MCF7 [1] = assay: Antiproliferative activity against human MCF7 cells after 72 hrs by MTS assay; settings: MCF7, 72 h; method in brief: as §1
MCF7 [2] = assay: Induction of apoptosis in human MCF7 cells assessed as condensed chromatin at 25 uM after 72 hrs by DAPI staining-based fluorescence analysis
Method in brief: (§2)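 MCF-7 cells (2 × 10³) grown on poly-L-lysine-coated coverslips, treated at 25 µM for 72 h. Then fixed in cold methanol, washed in PBS, stained with DAPI and mounted. Nuclei imaged by fluorescence microscopy; apoptosis scored by nuclear condensation, membrane blebs and apoptotic bodies.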

MCF7 [3] = assay: Induction of apoptosis in human MCF7 cells assessed as fragmented nuclei at 25 uM after 72 hrs by DAPI staining-based fluorescence analysis; method in brief: as §2

Row | Compound | IC50 (HeLa) | IC50 (A549) | IC50 (MCF7 [1]) | Activity (MCF7 [2]) | Activity (MCF7 [3])
1 | C=Cc1ccc(-c2c3c(c(OC)c4c2OCO4)[C@H]([C@H]2OC(=O)c4c2ccc(OC)c4OC)N(C)CC3)cc1 | 20.3 µM | 42.7 µM | 34.3 µM | Active | Active
2 | COc1ccc2c(c1OC)C(=O)O[C@@H]2[C@H]1c2c(c(-c3ccc(C(F)(F)F)cc3)c3c(c2OC)OCO3)CCN1C | 22.8 µM | 57.3 µM | 41.3 µM |  | 
3 | CCOC(=O)c1ccc(-c2c3c(c(OC)c4c2OCO4)[C@H]([C@H]2OC(=O)c4c2ccc(OC)c4OC)N(C)CC3)cc1 | 21.2 µM | 53.1 µM | 40.7 µM | Active | Active
4 | COc1ccc2c(c1OC)C(=O)O[C@@H]2[C@H]1c2c(c(-c3cccnc3)c3c(c2OC)OCO3)CCN1C | 8.9 µM | 31.6 µM | 16.6 µM |  | 
5 | CCOC(=O)c1cc(-c2c3c(c(OC)c4c2OCO4)[C@H]([C@H]2OC(=O)c4c2ccc(OC)c4OC)N(C)CC3)ccc1Cl | 9 µM | 33.8 µM | 18.8 µM | Active | Active
6 | COc1ccc2c(c1OC)C(=O)O[C@@H]2[C@H]1c2c(c(-c3cccc(NC(C)=O)c3)c3c(c2OC)OCO3)CCN1C | 9.2 µM | 32.6 µM | 17.8 µM | Active | Active
7 | COc1ccc2c(c1OC)C(=O)O[C@@H]2[C@H]1c2c(cc3c(c2OC)OCO3)CCN1C [NOSCAPINE] | 24 µM | 62.9 µM | 42.3 µM |  | 
